PubChem BioAssay
Calls of active or inactive are those of the source.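 How the source made its calls, unless noted: active means GFP response above 150% of the DMSO level; inconclusive means fewer than 70 events counted for a yeast strain; inactive means the rest.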

Columns and labels:
[1] = RPL19A-GFP modulators, yeast TOR pathway, confirmation, cell-based, S. cerevisiae, flow cytometry, cherry picks, mother/daughter gates (AID 2270;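 active means GFP response below 50% of the DMSO control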); details: S. cerevisiae RPL19A-GFP strain, 3 h, at 10 µM, stronger effect = lower value, 100 = same GFP as DMSO wells
[2] = LAP4-GFP expression modulators in yeast, confirmation, cell-based, cherry picks, flow cytometry, mother/daughter gates (AID 2271;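 active means GFP response above 150% of the DMSO control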;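 further: ratio of sample to DMSO plate mean so 100% equals DMSO level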); details: S. cerevisiae LAP4-GFP strain, 3 h, at 10 µM, stronger effect = higher value, 100 means same as DMSO control
In short: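 Test system: GFP-fusion yeast strain. Medium: synthetic complete (SC) yeast growth medium. Timing: 3 h treatment at 30 °C with rotation. Measured by: GFP by flow cytometry. Control set: positive rapamycin (400 ng/mL), negative DMSO.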

[3] = modulators of MEP2-GFP levels in yeast, confirmation, S. cerevisiae, flow cytometry GFP, cherry picks (AID 2272;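 active means GFP response above 150% of the DMSO control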;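 further: ratio of well signal to plate DMSO mean so 100% equals DMSO level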); details: S. cerevisiae MEP2-GFP strain, 3 h, at 10 µM, stronger effect = higher value
[4] = AGP1-GFP expression modulators, hit retest, confirmation, cell-based, flow cytometry, S. cerevisiae, cherry picks (AID 2273);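 further: median GFP channel fluorescence over the whole cell population gate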; details: S. cerevisiae AGP1-GFP strain, 3 h, at 10 µM
[5] = modulators of CIT2-GFP expression in yeast, confirmation, S. cerevisiae, GFP fusion, cherry picks, mother/daughter gates (AID 2274); details: S. cerevisiae CIT2-GFP strain, flow cytometry, 3 h, at 10 µM, stronger effect = higher value
[6] = measured here: daughter cell gate
[7] = measured here: mother cell gate
[8] = measured here: daughter cell gate response
[9] = measured here: mother cell gate response

| Structure (SMILES) | GFP response vs DMSO [1] | GFP response vs DMSO [1, 6] [%] | GFP response vs DMSO [1, 7] [%] | GFP response relative to DMSO [2] | GFP response relative to DMSO [2, 8] [%] | GFP response relative to DMSO [2, 9] [%] | GFP response vs DMSO [3] | GFP response, % of DMSO [4] | GFP response, % of DMSO [5] | GFP response, % of DMSO [5, 6] [%] | GFP response, % of DMSO [5, 7] [%] |
| --- | --- | --- | --- | --- | --- | --- | --- | --- | --- | --- | --- |
| Cc1cc(NC(c2ccc(Cl)cc2)c2ccc3cccnc3c2O)no1 (stereo unspecified) | 97.8% (inactive) | 97.4 | 97.6 | 108% (inactive) | 104 | 113 | 100% (inactive) | 94.5% (inactive) | 98.3% (inactive) | 99.1 | 98.5 |
| O=C(CSc1cccc[n+]1[O-])CSc1cccc[n+]1[O-] | 97.8% (inactive) | 101 | 95 | 119% (inactive) | 116 | 120 | 103% (inactive) | 103% (inactive) | 97.2% (inactive) | 101 | 98.2 |
| Cc1[nH][nH]c(=O)c1C(c1ccc(-c2ccc(Cl)c(Cl)c2)o1)c1c(C)[nH][nH]c1=O | 104% (inactive) | 104 | 101 | 173% (active) | 142 | 169 | 130% (inactive) | 115% (inactive) | 103% (inactive) | 105 | 102 |
| CC(C)Oc1ccc(C(=O)/C=C2/C(=O)Nc3ccccc32)cc1 | 88.2% (inactive) | 83.8 | 80.3 | 161% (active) | 119 | 161 | 111% (inactive) | 123% (inactive) | 110% (inactive) | 93.2 | 98.7 |
| COc1ccc(-c2noc(-c3cccc(Cl)c3)n2)cc1OC | 98% (inactive) | 97.3 | 97.6 | 102% (inactive) | 101 | 101 | 102% (inactive) | 96.2% (inactive) | 99.3% (inactive) | 102 | 96.8 |
| COCCCN(C(=O)c1ccco1)c1nc(-c2cc(OC)ccc2OC)cs1 | 95.8% (inactive) | 96.4 | 94 | 98.9% (inactive) | 96 | 100 | 112% (inactive) | 98.4% (inactive) | 100% (inactive) | 103 | 99.3 |
| COc1cc(/C=C2/N=C(c3ccccc3)OC2=O)c(F)cc1OCc1ccccc1 | 99.1% (inactive) | 100 | 98 | 98.9% (inactive) | 102 | 98.4 | 101% (inactive) | 108% (inactive) | 106% (inactive) | 105 | 106 |
| CCOc1cc(/C=C2\N=C(C)OC2=O)cc(Br)c1OCCc1ccccc1 | 100% (inactive) | 99.8 | 101 | 102% (inactive) | 95 | 103 | 99.5% (inactive) | 97.3% (inactive) | 92.1% (inactive) | 92.7 | 88.6 |
| COc1ccc(NC(=O)Nc2ccon2)c(OC)c1 | 101% (inactive) | 102 | 99.5 | 95.7% (inactive) | 94.2 | 95.2 | 99% (inactive) | 106% (inactive) | 103% (inactive) | 99.2 | 101 |
| Fc1ccccc1-c1nc(NCCCN2CCOCC2)c2ccccc2n1 | 94.4% (inactive) | 93.6 | 95.6 | 101% (inactive) | 99.2 | 98.3 | 96.2% (inactive) | 98.5% (inactive) | 96.9% (inactive) | 97.2 | 97.3 |
| CCc1noc(C)c1C(=O)Nc1nc2ccc(OC)cc2s1 | 91.8% (inactive) | 92.7 | 92.5 | 108% (inactive) | 108 | 111 | 99.3% (inactive) | 95.5% (inactive) | 90.3% (inactive) | 92.3 | 90.4 |
| CCc1nnc(NC(=O)c2ccc(S(=O)(=O)N3CCCC(C)C3)cc2)o1 (stereo unspecified) | 101% (inactive) | 99.1 | 98.5 | 98.2% (inactive) | 97.5 | 100 | 101% (inactive) | 105% (inactive) | 102% (inactive) | 105 | 99.3 |
| CCCc1cc(=O)n(-c2nc3ccccc3s2)[nH]1 | 102% (inactive) | 102 | 101 | 101% (inactive) | 101 | 99.4 | 99% (inactive) | 104% (inactive) | 97.3% (inactive) | 97.4 | 96.8 |
| O=S(=O)(Nc1nc2ccccc2nc1Cl)c1ccc2ccccc2c1 | 98.4% (inactive) | 97.9 | 98.1 | 95.7% (inactive) | 92.6 | 97.3 | 96.8% (inactive) | 95.9% (inactive) | 88.6% (inactive) | 88.4 | 88.2 |
| COc1cccc(/C=N/Nc2nc(-c3cccnc3)nc3ccccc23)c1 | 94.7% (inactive) | 93.3 | 93.5 | 104% (inactive) | 101 | 106 | 106% (inactive) | 101% (inactive) | 103% (inactive) | 103 | 100 |
| S=C(Sc1ccc(Cl)cc1)Sc1ccc(Cl)cc1 | 97.6% (inactive) | 93.2 | 95.1 | 112% (inactive) | 108 | 115 | 112% (inactive) | 110% (inactive) | 112% (inactive) | 105 | 107 |
| CC(NC(=O)C1CCC(CNS(=O)(=O)c2ccccc2)CC1)c1ccccc1 (stereo unspecified) | 101% (inactive) | 102 | 101 | 100% (inactive) | 102 | 99.5 | 104% (inactive) | 107% (inactive) | 99.3% (inactive) | 100 | 96.8 |
| Cc1cc(N2CCOCC2)n2nc(C)c(-c3ccccc3)c2n1 | 103% (inactive) | 100 | 102 | 98.2% (inactive) | 95.9 | 97.3 | 101% (inactive) | 101% (inactive) | 98.8% (inactive) | 97.4 | 98.1 |
| CCOc1ccc(N2C(=O)CC(SCCN)C2=O)cc1 (stereo unspecified) | 97.6% (inactive) | 98.9 | 96.6 | 97.9% (inactive) | 99.2 | 97.2 | 105% (inactive) | 92.3% (inactive) | 98.3% (inactive) | 99.1 | 98.5 |
| O=C(COc1ccc(OCc2ccccc2)cc1)NN=C1CCCC1 | 98% (inactive) | 98.4 | 97.1 | 107% (inactive) | 104 | 109 | 103% (inactive) | 99.5% (inactive) | 100% (inactive) | 101 | 99.3 |
| Cn1ncc2c(O/N=C(\N)c3ccc(C(C)(C)C)cc3)ncnc21 | 92.7% (inactive) | 92 | 87.9 | 143% (inactive) | 96.6 | 162 | 121% (inactive) | 106% (inactive) | 182% (active) | 114 | 155 |
| CCOC(=O)C1=C(Cc2ccc(Cl)cc2)C(=O)c2ccccc2C1=O | 99.1% (inactive) | 98.5 | 98.1 | 112% (inactive) | 107 | 111 | 104% (inactive) | 97.3% (inactive) | 99.3% (inactive) | 102 | 94.5 |
| Cc1c(O)ccc(/C=N/Nc2nc(-c3cccnc3)nc3ccccc23)c1O | 97.4% (inactive) | 95.9 | 98.5 | 97.4% (inactive) | 92.5 | 103 | 102% (inactive) | 93.9% (inactive) | 99.1% (inactive) | 96.5 | 98.7 |
| O=C1c2ccsc2SCCN1Cc1cccc(Cl)c1 | 95.4% (inactive) | 92.6 | 95.8 | 108% (inactive) | 104 | 110 | 98.3% (inactive) | 98.7% (inactive) | 99.7% (inactive) | 99.1 | 101 |
| Cc1cccc(N2C(=O)c3cccc4c(N(C)CCO)ccc(c34)C2=O)c1 | 98.8% (inactive) | 96.9 | 99 | 110% (inactive) | 106 | 109 | 103% (inactive) | 101% (inactive) | 105% (inactive) | 105 | 104 |
| Cc1cc(Cl)ccc1N=c1ssnc1Cl | 92.2% (inactive) | 94.2 | 86.5 | 133% (inactive) | 114 | 145 | 109% (inactive) | 97.3% (inactive) | 102% (inactive) | 103 | 101 |
